{"data": "Experimental data from different studies", "CNR2": "Cannabinoid receptor 2 (CNR2, Homo sapiens, UniProt P34972)", "LIMK2": "LIM domain kinase 2 (LIMK2, Homo sapiens, UniProt P53671)", "note": "Compare with care: the assays were run in different laboratories."}
{"SMILES": "CCOC(=O)[C@](CC)(CCC[S+]([O-])CCOCCOCCNC(=O)OC(C)(C)C)NC(=O)c1ccc(C2CC2)c(Cc2ccc(F)cc2)n1 (stereo partly shown)", "target": "CNR2", "assay": "cAMP, agonist", "measurement": "Emax", "result": "93%"}
{"SMILES": "Cn1cc(-c2cccc(N3CCc4c(sc5c4CC(C)(C)C5)C3=O)c2CO)cc(Nc2ccncn2)c1=O", "target": "LIMK2", "assay": "enzyme activity, inhibitor", "conditions": "1 µM", "measurement": "inhibition", "result": "6%"}
{"SMILES": "Nc1ncc(-c2nc(N3CCOCC3)nc(N3CCOCC3)n2)c(C(F)F)n1", "target": "Membrane-associated tyrosine- and threonine-specific cdc2-inhibitory kinase (PKMYT1, Homo sapiens, UniProt Q99640)", "assay": "binding, competition with immobilised ligand", "conditions": "10 µM", "measurement": "remaining binding", "result": "98%"}
{"SMILES": "CCN(CC)CCCC[C@H](NC(=O)[C@H](CC(C)C)NC(=O)[C@H](C)NC(=O)[C@H](Cc1ccccc1)NC(=O)c1ccc(C(C)(C)C)cc1)C(=O)N[C@@H](CO)C(=O)OC", "target": "Bromodomain-containing protein 9 (BRD9, Homo sapiens, UniProt Q9H8M2)", "assay": "thermal stability, DSF", "conditions": "25 µM", "measurement": "ΔTm", "result": "0.23 °C"}
{"SMILES": "Cc1nn(C)cc1-c1nc2c(N3CCN(Cc4ccc(Cl)cc4)CC3)c(Cl)cnc2[nH]1", "target": "Serine/threonine-protein kinase 35 (STK35, Homo sapiens, UniProt Q8TDR2)", "assay": "binding, competition with immobilised ligand", "conditions": "1 µM", "measurement": "remaining binding", "result": "75%"}
{"SMILES": "Cn1cc(-c2cc(F)cc(N3CCn4c(cc5c4CCCC5)C3=O)c2CO)cc(Nc2ccc(N3CCN(C4COC4)CC3)cn2)c1=O", "target": "LIMK2", "assay": "enzyme activity, inhibitor", "conditions": "0.1 µM", "measurement": "inhibition", "result": "-3%"}
{"SMILES": "O=C(O)C(F)(F)C(F)(F)C(F)(F)C(F)(F)C(F)(F)C(F)(F)C(F)(F)F", "target": "Solute carrier family 22 member 12 (SLC22A12, Homo sapiens, UniProt Q96S37)", "assay": "transporter uptake, substrate", "measurement": "Km", "result": "820 µM"}
{"SMILES": "C#Cc1n[nH]c2c(-c3cn([C@@H](C)c4ccccn4)c(=O)[nH]c3=O)cc(F)cc12", "target": "Serine/threonine-protein kinase haspin (HASPIN, Homo sapiens, UniProt Q8TF76)", "assay": "enzyme activity, inhibitor", "conditions": "0.1 µM", "measurement": "inhibition", "result": "4.5%"}
{"SMILES": "COc1ccc(S(=O)(=O)N(CC(=O)NO)CC(C)C)cc1", "target": "72 kDa type IV collagenase (MMP2, Homo sapiens, UniProt P08253)", "assay": "enzyme activity, inhibitor", "conditions": "1 µM", "measurement": "inhibition", "result": "100%"}
{"SMILES": "CCOC(=O)C(CC)(CCCSCCOCCOCCOCCNC(=O)OC(C)(C)C)NC(=O)c1ccc(C2CC2)c(Cc2ccc(F)cc2)n1 (stereo not shown)", "target": "CNR2", "assay": "cAMP, agonist", "measurement": "Emax", "result": "91%"}
{"SMILES": "Nc1ccc2cccc(O)c2n1", "target": "Methionyl-tRNA synthetase, putative (Trypanosoma brucei brucei, UniProt Q38C91)", "assay": "thermal stability, DSF", "conditions": "800 µM", "measurement": "ΔTm", "result": "1.8 °C"}
{"SMILES": "O=C(N1CCCCC1Cc1ccccc1)n1cc(-c2ccc(-c3ccccc3)cc2)nn1 (stereo not shown)", "target": "Diacylglycerol lipase-alpha (Mus musculus, UniProt Q6WQJ1)", "assay": "enzyme activity, inhibitor", "measurement": "kinact", "result": "0.00133 s⁻¹"}
{"SMILES": "COc1ncccc1-c1cnn2ccc(N3CCN(C(=O)OC(C)C)CC3)nc12", "target": "Epithelial discoidin domain-containing receptor 1 (DDR1, Homo sapiens, UniProt Q08345)", "assay": "binding, competition with immobilised ligand", "conditions": "1 µM", "measurement": "remaining binding", "result": "100%"}
